High-throughput results deposited in PubChem BioAssay by several laboratories.
This is a sample that favours compounds with a hit; in the whole collection about 1.7% have one here.
CXCR6 block – CXCR6 receptor inhibitors, primary screen, cell-based, beta-arrestin, luminescence, CHO-K1 PathHunter, 1536-well; 0.36% of 360,000 active; C-X-C chemokine receptor type 6 (Homo sapiens), O00574; AID 602244, 2012; inhibition, % at 20 µM; in the data active means inhibition above about 34%, passing the limit was not always enough;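 further: antagonist mode with CXCL16 agonist at 10 nM final; 0% = 10 nM CXCL16 with DMSO and 100% = unstimulated wells without agonist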
APJ agonist – agonists of human apelin receptor APJ, primary screen, CHO-K1 cells, PathHunter beta-arrestin, luminescence; P35414; 0% DMSO wells, 100% apelin; activation, % at 20 µM; 0.11% of 330,000 active; AID 2520, 2010;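 active means activation more than six SD over the plate average, tested at 20 µM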;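 further: 0% = DMSO alone and 100% = apelin-13 at 10 nM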
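assay system = CHO-K1 APJ beta-arrestin complementation cell line | input = cell density 1000 per well | dosing = compound 20 µM once, DMSO 1% | timing = compound 90 min 25 °C, reagent 1 h | measured by = luminescence from split beta-galactosidase complementation, Galacton Star/Emerald II substrate | read-out basis = APJ agonist activity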
Beta2AR agonist – beta2AR agonists driving receptor internalization, primary screen, cell-based, FAP fluorogen, flow cytometry; Am2.2-beta2AR cells; response, % (no concentration beside the values); Beta-2 adrenergic receptor (Homo sapiens), P07550; 0.43% of 340,000 active;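 active means response above a set limit, near 3 SD of response in nonfluorescent compounds, cut at about 42% in these data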
PfG6PD inh – PfG6PD enzyme inhibitors, primary screen, biochemical, fluorescence intensity, uHTS; glucose-6-phosphate dehydrogenase-6-phosphogluconolactonase (Plasmodium falciparum 3D7); PfGluPho enzyme, NADPH resazurin-diaphorase fluorescence; inhibition, % at 20 µM; 0.78% of 350,000 active;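 active means inhibition reaching at least a set limit at 20 µM in the primary screen, cut at about 59% in these data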;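 further: 0% = DMSO wells with substrate and 100% = DMSO wells lacking glucose-6-phosphate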
CCR6 antagonist – CCR6 receptor antagonists, primary screen, cell-based, CHO-K1, luminescence, beta-arrestin, uHTS; AID 493098, 2011; C-C chemokine receptor type 6 (Homo sapiens), P51684; inhibition, % at 20 µM; CHO-K1 CCR6 PathHunter beta-arrestin, CCL20-stimulated; 0.49% of 340,000 active;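 active means compounds whose inhibition of the agonist-driven luminescence signal at 20 µM reaches about 50%, limit read from the data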;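 further: cells stimulated with CCL20 at 14 nM final; plate controls were DMSO with CCL20 for no effect and DMSO without agonist for full effect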
Target sequence (P51684 whole entry, looked up): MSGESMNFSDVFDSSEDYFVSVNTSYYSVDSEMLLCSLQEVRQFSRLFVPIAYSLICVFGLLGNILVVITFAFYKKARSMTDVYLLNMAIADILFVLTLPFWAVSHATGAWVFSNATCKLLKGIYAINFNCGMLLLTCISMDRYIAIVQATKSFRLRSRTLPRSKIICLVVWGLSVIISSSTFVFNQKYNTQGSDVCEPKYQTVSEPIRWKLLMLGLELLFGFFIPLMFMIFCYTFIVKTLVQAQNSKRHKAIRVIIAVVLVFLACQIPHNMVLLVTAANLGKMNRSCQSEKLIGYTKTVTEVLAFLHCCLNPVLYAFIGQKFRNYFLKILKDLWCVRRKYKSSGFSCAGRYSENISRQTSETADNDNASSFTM
APJ antag – antagonists of human apelin receptor APJ, primary screen, CHO-K1 cells, beta-arrestin complementation, luminescence | inhibition, % at 20 µM | 0.32% of 330,000 active | P35414;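 active means inhibition above about 40% at 20 µM, limit read from the data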;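 further: cells challenged with 10 nM apelin-13 agonist together with compound; plate controls were apelin-13 plus DMSO wells for no effect and DMSO wells lacking apelin-13 for full effect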
APJ ag confirm – agonists of human apelin receptor APJ, confirmation, cell-based, single concentration, CHO-K1, beta-arrestin, luminescence. shares compounds with APJ agonist. CHO-K1 APJ PathHunter beta-arrestin. activation, % at 20 µM. 10% of 310 active;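 active means activation above 40%, taking the highest of four retests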;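 further: plate controls were DMSO wells for no effect and apelin-13 at 10 nM for full effect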
APJ antag conf – APJ antagonists blocking beta-arrestin recruitment, confirmation, cell-based, luminescence, single concentration, uHTS hits; AID 2766, 2010; shares compounds with APJ antag; antagonist mode; inhibition, % at 20 µM; 66% of 950 active; in the data active means inhibition above about 50%
B2AR ag CP1 – beta2AR agonists via receptor internalization, confirmation, cell-based, FAP fluorogen, flow cytometry, single point, cherry pick 1 | percent response (surface receptor), % at 10 µM | AID 540358, 2011 | Am2.2-beta2AR cells, FAP surface receptor; stronger effect = lower value | 25% of 1,100 active | shares compounds with Beta2AR agonist;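 active means surface receptor percent response at or below 58%, roughly 3 SD from nonfluorescent compounds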
B2AR FAP counter – fluorescence artifact in beta-2AR agonist FAP counterscreen | shares compounds with Beta2AR agonist | Am2.2 cells, FAP fluorogen flow cytometry; stronger effect = lower value | calls only at 10 µM | 1,100 tested, under 10 active | AID 588765;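 active means percent response below a set limit in fluorescence channel 1 and below 50% in channel 8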
PfG6PD confirm – PfG6PD inhibitors, hit retest, confirmation, biochemical, fluorescence intensity, single concentration | shares compounds with PfG6PD inh | recombinant PfGluPho, NADPH-diaphorase-resazurin fluorescence | inhibition, % at 20 µM | 34% of 2,400 active;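 active means inhibition of at least 50% at 20 µM in any single replicate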;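 further: 0% = DMSO with substrate and 100% = DMSO lacking glucose-6-phosphate substrate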
CXCR6 antag conf – CXCR6 receptor antagonists, confirmation, cell-based, single concentration, beta-arrestin, luminescence; shares compounds with CXCR6 block; CHO-K1 CXCR6 PathHunter beta-arrestin; inhibition, % at 20 µM; AID 602409, 2012; 65% of 700 active;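 active means mean inhibition over four retests above 40%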;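 further: receptor stimulated with 10 nM CXCL16 agonist; beta-galactosidase fragment complementation upon beta-arrestin recruitment to receptor; plate controls were CXCL16 plus DMSO for no effect and DMSO without CXCL16 for full effect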
* hit, by the source's call; i = inactive; x = no result shown.

SMILES | CXCR6 block | APJ agonist | Beta2AR agonist | PfG6PD inh | CCR6 antagonist | APJ antag | APJ ag confirm | PfG6PD confirm | others
COc1ccc(S(=O)(=O)NC(C)C(=O)Nc2ccc3c(c2)OCO3)cc1OC (stereo unspecified) | -3 | -1 | 12 | 6 | 8 | 7 | x | x
CCCCNC1=CC(=O)C(=O)c2ccccc21 | -4 | 6 | -4 | 51 | -7 | -58 | x | x
CC(C)Nc1ccc(Nc2ccnc3cc4ccccc4cc23)cc1 | 12 | 24* | 80* | 65* | 23 | 10 | 34 | 19 | B2AR ag CP1=113;B2AR FAP counter=i
CC(C)c1ccc(NC2CCCN(C(=O)CCCn3cncn3)C2)cc1 (stereo unspecified) | -5 | -1 | -1 | 10 | 6 | 9 | x | x
Cc1ccc(-c2ccc(/C=C3\C(=O)ON=C3c3ccccc3)o2)c([N+](=O)[O-])c1 | 25 | 16* | 18 | 70* | 62* | -7 | 25 | 5
Cc1ccc(-n2nnnc2C(Cl)(Cl)c2nnnn2-c2ccc(C)cc2)cc1 | 9 | 34* | 17 | 72* | 52* | -28 | 41* | 43
Cc1c(Cl)sn(-c2ccc(Cl)cc2)c1=O | 74* | 26* | 49* | 106* | 92* | 38 | 26 | x | CXCR6 antag conf=94*
FC(F)(F)c1cnc(NNC(=S)Nc2cccnc2)c(Cl)c1 | 71* | -7 | -2 | 15 | 87* | 63* | x | x | APJ antag conf=65*;CXCR6 antag conf=67*
CCC(=O)N1COC[C@@H]1Cc1ccccc1 | -2 | -1 | -1 | -18 | 4 | 10 | x | x | B2AR ag CP1=107;B2AR FAP counter=i
CC1=NOC(=O)/C1=C\c1ccc(-c2cc(Cl)ccc2Cl)o1 | 57* | 66* | 80* | 80* | 74* | -7 | 13 | 11
COc1ccc(NC(=O)CS(=O)(=O)Cc2ccccc2)c([N+](=O)[O-])c1 | -3 | 4 | -3 | -10 | 2 | -20 | x | x
COc1cc2c(cc1CN1CCN(C(=O)c3cc(OC)c(OC)c(OC)c3)CC1)OCO2 | 6 | -3 | -2 | -11 | 13 | 6 | x | x
CC(=O)Nc1ccc(NC(=O)c2nc(S(=O)(=O)Cc3ccccc3)ncc2Cl)cc1 | 25 | 1 | 14 | 9 | 9 | 11 | x | x
CC1CCCN(C(=O)C(C)Sc2nc(-c3ccccc3)cc(C(F)(F)F)n2)C1 (stereo unspecified) | 11 | 0 | 15 | -25 | 15 | -6 | x | x | B2AR ag CP1=67;B2AR FAP counter=i
CC(=O)Nc1ccc(NC(=O)C2(C)CC2(Cl)Cl)cc1 (stereo unspecified) | -4 | 1 | 1 | -3 | 7 | 91* | x | x | APJ antag conf=33
O=[N+]([O-])c1ccc2nc(-c3ccc(Cl)cc3)[nH]c2c1 | -6 | 14* | 5 | 107* | -24 | -15 | 31 | 46
O=C(Nc1ccncc1)c1cc2ccccc2cc1O | -40 | 47* | 11 | 68* | -32 | -213 | 33 | 43
